Experimental data taken from ChEMBL document CHEMBL3045116, “Synthesis and biological evaluation of 2-(5-substituted-1-((diethylamino)methyl)-2-oxoindolin-3-ylidene)-N-substituted-hydrazinecarbothioamides” (Med Chem Res, 2013).

Assays:
[1] = test system: Vesicular stomatitis virus; assay: Antiviral activity against Vesicular stomatitis virus infected human HEL cells assessed as reduction of virus-induced cytopathic effect after 3 days by colorimetric formazan-based MTS assay; format: functional, organism-based; conditions: 72 h
Outline: (§1)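 Confluent cell monolayers were infected with 100 CCID50 of virus, and serial dilutions of compound were added at the time of infection.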

[2] = test system: Influenza A virus; assay: Antiviral activity against Unidentified Influenza A virus (H1N1) infected MDCK cells assessed as reduction of virus-induced cytopathic effect after 3 days by colorimetric formazan-based MTS assay; format: functional, organism-based; conditions: 72 h; outline: as §1
[3] = test system: Punta Toro virus; assay: Antiviral activity against Punta Toro virus infected in African green monkey Vero cells assessed as reduction of virus-induced cytopathic effect after 3 days by colorimetric formazan-based MTS assay; format: functional, organism-based; conditions: 72 h; outline: as §1
[4] = test system: Staphylococcus aureus; assay: Antibacterial activity against Staphylococcus aureus assessed as growth inhibition at 50 ug/ml by cup-plate method (reference value: 8 to 10 mm); format: functional; conditions: read-out: DIZ
[5] = test system: Vaccinia virus; assay: Antiviral activity against Vaccinia virus infected human HEL cells assessed as reduction of virus-induced cytopathic effect after 3 days by colorimetric formazan-based MTS assay; format: functional, organism-based; conditions: Orthopoxvirus vaccinia, 72 h; outline: as §1
[6] = test system: Aspergillus niger; assay: Antifungal activity against Aspergillus niger assessed as growth inhibition at 50 ug/ml by cup-plate method (reference value: 8 to 10 mm); format: functional; conditions: read-out: DIZ
[7] = test system: Salmonella typhi; assay: Antibacterial activity against Salmonella enterica subsp. enterica serovar Typhi assessed as growth inhibition at 50 ug/ml by cup-plate method (reference value: 8 to 10 mm); format: functional; conditions: read-out: DIZ
[8] = test system: Human respirovirus 3; assay: Antiviral activity against Human parainfluenza virus 3 infected African green monkey Vero cells assessed as reduction of virus-induced cytopathic effect after 3 days by colorimetric formazan-based MTS assay; format: functional, organism-based; conditions: Human respirovirus 3, Vero, 72 h
Outline: (§2)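 Cells grown to confluency in 96-well plates ([…], Vero for lines 9–10) were infected with 100 CCID50 of virus, and serial compound dilutions were added at infection. Plates were incubated at 37 °C for 3 days, until complete CPE appeared in untreated virus controls.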

[9] = test system: Human alphaherpesvirus 1; assay: Antiviral activity against Human herpesvirus 1 strain KOS infected human HEL cells assessed as reduction of virus-induced cytopathic effect after 3 days by colorimetric formazan-based MTS assay; format: functional, organism-based; conditions: Human alphaherpesvirus 1, KOS, 72 h; outline: as §1
[10] = test system: Bacillus subtilis; assay: Antibacterial activity against Bacillus subtilis assessed as growth inhibition at 50 ug/ml by cup-plate method (reference value: 8 to 10 mm); format: functional; conditions: read-out: DIZ
[11] = test system: Escherichia coli; assay: Antibacterial activity against Escherichia coli assessed as growth inhibition at 50 ug/ml by cup-plate method (reference value: 8 to 10 mm); format: functional; conditions: read-out: DIZ
[12] = test system: Influenza B virus; assay: Antiviral activity against Influenza B virus infected in MDCK cells assessed as reduction of virus-induced cytopathic effect after 3 days by colorimetric formazan-based MTS assay; format: functional, organism-based; conditions: 72 h; outline: as §1
[13] = test system: Felid alphaherpesvirus 1; assay: Antiviral activity against Felid herpesvirus 1 infected cat CRFK cells assessed as reduction of virus-induced cytopathic effect after 3 days by colorimetric formazan-based MTS assay; format: functional, organism-based; conditions: Felid alphaherpesvirus 1, CRFK, 72 h; outline: as §2
[14] = test system: Human alphaherpesvirus 1; assay: Antiviral activity against acyclovir-resistant thymidine kinase negative Human herpesvirus 1 strain KOS infected human HEL cells assessed as reduction of virus-induced cytopathic effect after 3 days by colorimetric formazan-based MTS assay; format: functional, organism-based; conditions: Human alphaherpesvirus 1, KOS, 72 h; outline: as §1
[15] = test system: Vesicular stomatitis virus; assay: Antiviral activity against Vesicular stomatitis virus infected human HeLa cells assessed as reduction of virus-induced cytopathic effect after 3 days by colorimetric formazan-based MTS assay; format: functional, organism-based; conditions: 72 h; outline: as §1
[16] = test system: Respirovirus muris; assay: Antiviral activity against Sendai virus infected African green monkey Vero cells assessed as reduction of virus-induced cytopathic effect after 3 days by colorimetric formazan-based MTS assay; format: functional, organism-based; conditions: 72 h
[17] = (§3) Cytotoxicity against MDCK cells assessed as change in cellular morphology; format: cell-based, Canis lupus familiaris; conditions: dog, MDCK cells
Outline: (§4)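 Uninfected cells were exposed to compound in parallel with the antiviral cultures. The read-out is the minimum cytotoxic concentration that causes a microscopically detectable alteration of normal cell morphology.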

[18] = test system: MDCK; assay: as §3; format: cell-based, Canis lupus familiaris; conditions: dog, mdck; outline: as §4
[19] = test system: HeLa; assay: (§5) Cytotoxicity against Homo sapiens (human) HeLa cells assessed as change in cellular morphology; format: cell-based; conditions: hela; outline: as §4
[20] = as §5; format: cell-based; conditions: HeLa cells; outline: as §4
[21] = test system: Mammalian orthoreovirus 1; assay: Antiviral activity against Mammalian orthoreovirus 1 infected African green monkey Vero cells assessed as reduction of virus-induced cytopathic effect after 3 days by colorimetric formazan-based MTS assay; format: functional, organism-based; conditions: Mammalian orthoreovirus 1, Vero, 72 h; outline: as §2
[22] = test system: Klebsiella pneumoniae; assay: Antibacterial activity against Klebsiella pneumoniae assessed as growth inhibition at 50 ug/ml by cup-plate method (reference value: 8 to 10 mm); format: functional; conditions: read-out: DIZ
[23] = test system: Coxsackievirus B4; assay: Antiviral activity against Human coxsackievirus B4 infected African green monkey Vero cells assessed as reduction of virus-induced cytopathic effect after 3 days by colorimetric formazan-based MTS assay; format: functional, organism-based; conditions: Enterovirus B, 72 h; outline: as §1
[24] = Cytotoxicity against Homo sapiens (human) HEL cells assessed as change in cellular morphology; format: cell-based
[25] = test system: Influenza A virus H3N2; assay: Antiviral activity against Influenza A virus H3N2 infected MDCK cells assessed as reduction of virus-induced cytopathic effect after 3 days by colorimetric formazan-based MTS assay; format: functional, organism-based; conditions: 72 h; outline: as §1
[26] = Cytotoxicity against Chlorocebus aethiops (African green monkey) Vero cells assessed as change in cellular morphology; format: cell-based; conditions: chlorocebus sabaeus
[27] = Inhibition of beta lactamase assessed as increase in time taken for iodine decolorization relative to control; parameters: concentration or dose not given beside the values; conditions: concentration not given here
[28] = test system: Coxsackievirus B4; assay: Antiviral activity against Human coxsackievirus B4 infected human HeLa cells assessed as reduction of virus-induced cytopathic effect after 3 days by colorimetric formazan-based MTS assay; format: functional, organism-based; conditions: Enterovirus B, 72 h; outline: as §1
[29] = test system: Human alphaherpesvirus 2; assay: Antiviral activity against Human herpesvirus 2 strain G infected human HEL cells assessed as reduction of virus-induced cytopathic effect after 3 days by colorimetric formazan-based MTS assay; format: functional, organism-based; conditions: Human alphaherpesvirus 2, strain G, 72 h; outline: as §1
[30] = test system: Proteus vulgaris; assay: Antibacterial activity against Proteus vulgaris assessed as growth inhibition at 50 ug/ml by cup-plate method (reference value: 8 to 10 mm); format: functional; conditions: read-out: DIZ
[31] = test system: Feline infectious peritonitis virus; assay: Antiviral activity against Feline Infectious peritonitis virus infected cat CRFK cells assessed as reduction of virus-induced cytopathic effect after 3 days by colorimetric formazan-based MTS assay; format: functional, organism-based; conditions: Alphacoronavirus 1, CRFK, 72 h; outline: as §1
[32] = test system: Respiratory syncytial virus; assay: Antiviral activity against Respiratory syncytial virus infected human HeLa cells assessed as reduction of virus-induced cytopathic effect after 3 days by colorimetric formazan-based MTS assay; format: functional, organism-based; conditions: 72 h; outline: as §1
[33] = test system: L1210; assay: Cytotoxicity against Mus musculus (mouse) L1210 cells assessed as growth inhibition after 48 hr by coulter counter analysis; format: functional, cell-based; conditions: L1210, 48 h
Outline: (§6)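 Cells in growth medium were allowed to proliferate with variable compound amounts at 37 °C in a humidified CO2 atmosphere. Incubation ran 48 h for L1210, 72 h for CEM and 96 h for HeLa. Cells were then counted with a Coulter counter.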

[34] = Cytotoxicity against Felis catus (cat) CRFK cells assessed as change in cellular morphology; format: cell-based; conditions: crfk; outline: as §4
[35] = test system: CCRF-CEM; assay: Cytotoxicity against Homo sapiens (human) CEM cells assessed as growth inhibition after 72 hr by coulter counter analysis; format: functional, cell-based; outline: as §6
[36] = Inhibition of beta lactamase assessed as time for decolorization of iodine (reference value: 79.5 secs)
[37] = test system: Candida albicans; assay: Antifungal activity against Candida albicans assessed as growth inhibition at 50 ug/ml by cup-plate method (reference value: 8 to 10 mm); format: functional; conditions: read-out: DIZ

| Compound | EC50 [1] [µM] | EC50 [2] [µM] | EC50 [3] [µM] | zone of inhibition at 50 µg/mL [4] [mm] | EC50 [5] [µM] | zone of inhibition at 50 µg/mL [6] [mm] | zone of inhibition at 50 µg/mL [7] [mm] | EC50 [8] [µM] | EC50 [9] [µM] | zone of inhibition at 50 µg/mL [10] [mm] | zone of inhibition at 50 µg/mL [11] [mm] | EC50 [12] [µM] | EC50 [14] [µM] | MCC [17] [µM] | CC50 [18] [µM] | MCC [24] [µM] | EC50 [25] [µM] | inhibition [27] [%] | EC50 [29] [µM] | TIME [36] [h] | other results |
| --- | --- | --- | --- | --- | --- | --- | --- | --- | --- | --- | --- | --- | --- | --- | --- | --- | --- | --- | --- | --- | --- |
| CCN(CC)CN1C(=O)/C(=N/NC(=S)Nc2ccccc2)c2ccccc21 | > 100 | > 0.16 | > 20 | 11 | 20 | 21 | 21 | > 20 | 20 | 11 | 11 | > 0.16 | > 100 | 0.8 | 1.6 | > 100 | > 0.16 | 50.2 | 15 | 0.0443 | EC50 [13]: > 20 µM; EC50 [15]: > 20 µM; EC50 [16]: > 20 µM; CC50 [19]: 10.8 µM; MCC [20]: ≥ 20 µM; EC50 [21]: > 20 µM; zone of inhibition at 50 µg/mL [22]: 11 mm; EC50 [23]: > 20 µM; MCC [26]: 100 µM; EC50 [28]: > 20 µM; zone of inhibition at 50 µg/mL [30]: 21 mm; EC50 [31]: > 20 µM; EC50 [32]: > 20 µM; IC50 [33]: 13 µM; CC50 [34]: 32.3 µM; IC50 [35]: 11 µM; zone of inhibition at 50 µg/mL [37]: 21 mm |
| CCN(CC)CN1C(=O)/C(=N/NC(N)=S)c2ccccc21 | > 100 | > 20 | > 100 | 11 | > 100 | 11 | 11 | > 100 | > 100 | 11 | 11 | > 20 | > 100 | 100 | 85.8 | > 100 | > 20 | 38.2 | > 100 | 0.0357 | EC50 [13]: > 20 µM; EC50 [15]: > 100 µM; EC50 [16]: > 100 µM; CC50 [19]: > 100 µM; MCC [20]: > 100 µM; EC50 [21]: > 100 µM; zone of inhibition at 50 µg/mL [22]: 11 mm; EC50 [23]: > 100 µM; MCC [26]: > 100 µM; EC50 [28]: > 100 µM; zone of inhibition at 50 µg/mL [30]: 11 mm; EC50 [31]: > 20 µM; EC50 [32]: > 100 µM; IC50 [33]: 121 µM; CC50 [34]: 73.8 µM; IC50 [35]: 164 µM; zone of inhibition at 50 µg/mL [37]: 11 mm |
| CCN(CC)CN1C(=O)/C(=N/NC(=S)Nc2ccc(OC)cc2)c2cc(Cl)ccc21 | > 20 | > 0.8 | > 0.8 | 11 | > 20 | 11 | 21 | > 0.8 | > 20 | 11 | 11 | > 0.8 | > 20 | ≥ 0.8 | 11.1 | 100 | > 0.8 | 52.6 | > 20 | 0.0466 | EC50 [13]: > 0.8 µM; EC50 [15]: > 0.8 µM; EC50 [16]: > 0.8 µM; CC50 [19]: 13.2 µM; MCC [20]: 4 µM; EC50 [21]: > 0.8 µM; zone of inhibition at 50 µg/mL [22]: 11 mm; EC50 [23]: > 0.8 µM; MCC [26]: 4 µM; EC50 [28]: > 0.8 µM; zone of inhibition at 50 µg/mL [30]: 21 mm; EC50 [31]: > 0.8 µM; EC50 [32]: > 0.8 µM; IC50 [33]: 11 µM; CC50 [34]: 3.6 µM; IC50 [35]: 6.9 µM; zone of inhibition at 50 µg/mL [37]: 11 mm |
| O=c1[nH]c(=O)n([C@H]2C[C@H](O)[C@@H](CO)O2)cc1/C=C/Br [BRIVUDINE] | > 250 |  |  |  | 29 |  |  |  |  |  |  |  | > 250 |  |  | > 250 |  |  |  |  |  |
| O=C(O)[C@H]1/C(=C/CO)O[C@@H]2CC(=O)N21 |  |  |  |  |  |  |  |  |  |  |  |  |  |  |  |  |  | 67 |  | 0.0668 |  |
| Nc1nc2c(ncn2COCCO)c(=O)[nH]1 [ACYCLOVIR] | > 250 |  |  |  | > 250 |  |  |  |  |  |  |  |  |  |  | > 250 |  |  | 0.7 |  |  |
| CC(N)C12CC3CC(CC(C3)C1)C2 (stereo unspecified) [RIMANTADINE] |  | 24.2 |  |  |  |  |  |  |  |  |  | > 100 |  | 500 | 259 |  | 0.08 |  |  |  |  |
